The results in this text go back to ChEMBL document CHEMBL4043093, “2-Oxo-3, 4-dihydropyrimido[4, 5-d]pyrimidinyl derivatives as new irreversible pan fibroblast growth factor receptor (FGFR) inhibitors” (Eur J Med Chem, 2017).

The target of assay [1] is Dual specificity mitogen-activated protein kinase kinase 3 (Homo sapiens) (UniProt P46734). Description: Inhibition of wild-type human full length MEK3 (M1 to S318 residues) expressed in HEK293 cells assessed as residual activity at 1000 nM after 30 mins by Kinomescan method relative to control. The assay is classed as cell-based. The essentials:
(§1)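 Single-concentration screen at 1 µM across a 456-kinase KINOMEscan panel. The read-out is Percent Control for each kinase.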

The target of assay [2] is Serine/threonine-protein kinase pim-1 (Homo sapiens) (UniProt P11309). The experiment in a line: Inhibition of wild-type human partial length PIM1 (A15 to K313 residues) expressed in Escherichia coli BL21 assessed as residual activity at 1000 nM after 30 mins by Kinomescan method relative to control.
The target of assay [3] is Tyrosine-protein kinase Srms (Homo sapiens) (UniProt Q9H3Y6). Description: Inhibition of wild-type human partial length SRMS (L208 to P488 residues) expressed in HEK293 cells assessed as residual activity at 1000 nM after 30 mins by Kinomescan method relative to control. In kind it is cell-based.
Assay [4] deals with G protein-coupled receptor kinase 3 (Homo sapiens) (UniProt P35626). The experiment in a line: Inhibition of wild-type human full length GRK3 (M1 to L688 residues) expressed in HEK293 cells assessed as residual activity at 1000 nM after 30 mins by Kinomescan method relative to control. The assay is classed as cell-based. The method, boiled down: as §1
Assay [5] has as its target Cyclin-dependent kinase 5 (Homo sapiens) (UniProt Q00535). The experiment in a line: Inhibition of wild-type human full length CDK5 (M1 to P292 residues) expressed in Escherichia coli BL21 assessed as residual activity at 1000 nM after 30 mins by Kinomescan method relative to control. The essentials:
(§2)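 Single-point screen at a fixed 1 µM, run within a 456-kinase DiscoveRx KINOMEscan panel. Each kinase's read-out is Percent Control, i.e. signal relative to a control without compound. Hits were scored by a Percent Control < 35 cut-off, and an S(35) selectivity score was calculated across the non-mutant kinases.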

The subject of assay [6] is Phosphatidylinositol 4,5-bisphosphate 3-kinase catalytic subunit alpha isoform (Homo sapiens), P42336 [I800L]. Description: Inhibition of human partial length PIK3CA I800L mutant (R108 to N1068 residues) expressed in HEK293 cells assessed as residual activity at 1000 nM after 30 mins by Kinomescan method relative to control. The assay is classed as cell-based. The essentials:
as §2

The target in assay [7] is Mitogen-activated protein kinase kinase kinase 7 (Homo sapiens) (UniProt O43318). Description: Inhibition of wild-type human partial length TAK1 (M1 to Q303 residues) expressed in HEK293 cells assessed as residual activity at 1000 nM after 30 mins by Kinomescan method relative to control. The assay is classed as cell-based.
Assay [8] has as its target Bone morphogenetic protein receptor type-1A (Homo sapiens) (UniProt P36894). The experiment in a line: Inhibition of wild-type human partial length BMPR1A (Q214 to I532 residues) expressed in Escherichia coli BL21 assessed as residual activity at 1000 nM after 30 mins by Kinomescan method relative to control.
The target of assay [9] is Serine/threonine-protein kinase/endoribonuclease IRE1 (Homo sapiens) (UniProt O75460). Description: Inhibition of wild-type human partial length ERN1 (S551 to E852 residues) expressed in HEK293 cells assessed as residual activity at 1000 nM after 30 mins by Kinomescan method relative to control. In kind it is cell-based.
Assay [10] deals with Serine/threonine-protein kinase SIK2 (Homo sapiens) (UniProt Q9H0K1). The experiment in a line: Inhibition of wild-type human full length SIK2 (M1 to N926 residues) expressed in Escherichia coli BL21 assessed as residual activity at 1000 nM after 30 mins by Kinomescan method relative to control.
The target in assay [11] is BDNF/NT-3 growth factors receptor (Homo sapiens) (UniProt Q16620). Description: Inhibition of wild-type human partial length TRKB (Q547 to G838 residues) expressed in HEK293 cells assessed as residual activity at 1000 nM after 30 mins by Kinomescan method relative to control. In kind it is cell-based.
The test system of assay [12] is Tyrosine-protein kinase ABL1 (Homo sapiens), P00519 [Q252H]. Description: Inhibition of human non-phosphorylated ABL1 Q252H mutant (S229 to K512 residues) expressed in HEK293 cells assessed as residual activity at 1000 nM after 30 mins by Kinomescan method relative to control. The assay is classed as cell-based. The essentials: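 KINOMEscan binding panel of 456 kinases, with the test compound at a single concentration of 1 µM. Read-out is Percent Control.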

Assay [13] has as its target Tyrosine-protein kinase JAK1 (Homo sapiens) (UniProt P23458). The experiment in a line: Inhibition of wild-type human partial length JAK1 JH1 catalytic domain (V856 to K1154 residues) expressed in Escherichia coli BL21 assessed as residual activity at 1000 nM after 30 mins by Kinomescan method relative to control.
In assay [14] the target is Serine/threonine-protein kinase TAO2 (Homo sapiens) (UniProt Q9UL54). The experiment in a line: Inhibition of wild-type human partial length TAOK2 (M1 to A320 residues) expressed in HEK293 cells assessed as residual activity at 1000 nM after 30 mins by Kinomescan method relative to control. The assay is classed as cell-based.
Assay [15] deals with Wee1-like protein kinase 2 (Homo sapiens) (UniProt P0C1S8). Description: Inhibition of wild-type human partial length WEE2 (M204 to K492 residues) expressed in Escherichia coli BL21 assessed as residual activity at 1000 nM after 30 mins by Kinomescan method relative to control.
Assay [16] addresses G protein-coupled receptor kinase 4 (Homo sapiens) (UniProt P32298). The experiment in a line: Inhibition of wild-type human full length GRK4 (M1 to C578 residues) expressed in Escherichia coli BL21 assessed as residual activity at 1000 nM after 30 mins by Kinomescan method relative to control. The method, boiled down:
as §1

Assay [17] has as its target Serine/threonine-protein kinase ICK (Homo sapiens) (UniProt Q9UPZ9). Description: Inhibition of wild-type human partial length ICK (M1 to P314 residues) expressed in HEK293 cells assessed as residual activity at 1000 nM after 30 mins by Kinomescan method relative to control. The assay is classed as cell-based.
For assay [18], the target named is Serine/threonine-protein kinase LATS1 (Homo sapiens) (UniProt O95835). Description: Inhibition of wild-type human partial length LATS1 (Q678 to V1130 residues) expressed in Escherichia coli BL21 assessed as residual activity at 1000 nM after 30 mins by Kinomescan method relative to control.
Assay [19] addresses SRSF protein kinase 1 (Homo sapiens) (UniProt Q96SB4). The experiment in a line: Inhibition of wild-type human full length SRPK1 (M1 to S655 residues) expressed in Escherichia coli BL21 assessed as residual activity at 1000 nM after 30 mins by Kinomescan method relative to control.
For assay [20], the target named is Serine/threonine-protein kinase 16 (Homo sapiens) (UniProt O75716). The experiment in a line: Inhibition of wild-type human partial length STK16 (G11 to I305 residues) expressed in Escherichia coli BL21 assessed as residual activity at 1000 nM after 30 mins by Kinomescan method relative to control.
Assay [21] concerns the target Calcium/calmodulin-dependent protein kinase kinase 2 (Homo sapiens) (UniProt Q96RR4). Description: Inhibition of wild-type human partial length CAMKK2 (D65 to V471 residues) expressed in Escherichia coli BL21 assessed as residual activity at 1000 nM after 30 mins by Kinomescan method relative to control.

As to `COc1cc(OC)c(Cl)c(N2Cc3cnc(Nc4ccc(F)cc4)nc3N(C3CCN(C(=O)/C=C/CN(C)C)CC3)C2=O)c1Cl`, the Activity came out at 90% in assay [1]; 97% in assay [2]; 100% in assay [3]; 100% in assay [4]; 100% in assay [5]; 83% in assay [6]. Moreover, the Activity in assay [7] came out at 100%; in assay [8], 100%; in assay [9], 100%; in assay [10], 89%; in assay [11], 54%; in [12], 33%. The Activity turned out to be 93% in assay [13]; 6.2% in assay [14]; 99% in assay [15]; 78% in assay [16]; 100% in assay [17]; 100% in assay [18]. Further, the Activity turned out to be 80% in [19], 100% in assay [20] and 99% in assay [21].
